Key:
Liver microsome [1] = experiment: Metabolic stability of the compound in human liver microsomes assessed as compound remaining at 0.1 uM after 30 mins by LC-MS/MS analysis; type: ADME; details: 0.5 h
Plasmodium berghei [2] = experiment: Antiplasmodial activity against Plasmodium berghei ANKA expressing GFP infected in mouse assessed as reduction of parasitemia level at 50 mg/kg, po qd for 4 days measured on day 4 post last dose by flow cytometric analysis relative to control; type: functional; set-up: scale not given: the % may be the effect or the level left
In short: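 Mice (n = 3) infected with GFP-transfected P. berghei ANKA. Test agents were suspended in HPMC vehicle (0.5% w/v hydroxypropylmethylcellulose, 0.5% v/v benzyl alcohol, 0.4% v/v Tween 80, 0.9% w/v NaCl in water). Dosed orally at 4, 24, 48 and 72 h post-infection. Parasitemia read by flow cytometry on day 4 (96 h), detection limit 0.1%. Activity = control-minus-treated mean % parasitemia, relative to control.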

Plasmodium berghei [3] = experiment: Antiplasmodial activity against sporozoite stage of Plasmodium berghei expressing luciferase infected in human HepG2-A16-CD81EGFP cells preincubated with cells for 18 hrs followed by protozoal infection measured after 48 hrs by bioluminescence assay; type: functional, organism-based
In short: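 HepG2 cells were pretreated 18 h with compound, then infected with freshly dissected luciferase-expressing P. berghei sporozoites. After a further 48 h with compound, viability of exoerythrocytic forms and of HepG2 host cells was read by bioluminescence.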

[4] = Drug level in mouse blood at 50 mg/kg, po after 4 hrs; type: ADME, organism-based; details: read-out: Drug uptake
In short: (§1)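 Snapshot whole-blood levels of parent and its sulfone metabolite at 1, 4 and 24 h after the first 50 mg/kg oral dose. Samples came from the P. berghei-infected efficacy mice, dosed in HPMC suspension vehicle.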

[5] = Oral bioavailability in rat at 15 mg/kg; type: ADME, organism-based; details: in vivo
[6] = (§2) Drug level in mouse blood at 50 mg/kg, po after 24 hrs; type: ADME, organism-based; details: blood, read-out: Drug uptake; in short: as §1
[7] = Half life in rat at 5 mg/kg, iv; type: ADME, organism-based; details: in vivo
[8] = Selectivity index, ratio of IC50 for African green monkey VERO cells to IC50 for Plasmodium falciparum NF54; type: toxicity, cell-based; details: read-out: Ratio IC50
[9] = Metabolic stability of the compound in mouse liver microsomes assessed as compound remaining at 0.1 uM after 30 mins by LC-MS/MS analysis; type: ADME; details: 0.5 h
Plasmodium falciparum [10] = experiment: Antiplasmodial activity against drug sensitive Plasmodium falciparum NF54 infected in human erythrocytes after 48 hrs by [3H]-hypoxanthine incorporation assay; type: functional, organism-based
[11] = Selectivity index, ratio of IC50 for African green monkey VERO cells to IC50 for multidrug resistant Plasmodium falciparum K1; type: toxicity, cell-based; details: read-out: Ratio IC50
[12] = Drug level in mouse blood at 50 mg/kg, po after 1 hr; type: ADME, organism-based; details: read-out: Drug uptake; in short: as §1
[13] = Selectivity index, ratio of IC50 for CHO cells to IC50 for multidrug resistant Plasmodium falciparum K1; type: toxicity, cell-based; details: hamster, read-out: Ratio IC50
[14] = Selectivity index, ratio of IC50 for CHO cells to IC50 for Plasmodium falciparum NF54; type: toxicity, cell-based; details: hamster, read-out: Ratio IC50
[15] = Plasma clearance in rat at 5 mg/kg, iv; type: ADME, organism-based
Plasmodium berghei [16] = experiment: Antiplasmodial activity against Plasmodium berghei ANKA expressing GFP infected in mouse assessed as means survival days at 50 mg/kg, po qd for 4 days; type: functional
In short: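 Mice (n = 3) infected with GFP-transfected P. berghei ANKA. Compounds dissolved or suspended in HPMC vehicle (0.5% w/v hydroxypropylmethylcellulose, 0.5% v/v benzyl alcohol, 0.4% v/v Tween 80, 0.9% w/v NaCl in water). Dosed orally 4, 24, 48 and 72 h after infection. Parasitemia read by flow cytometry (detection limit 0.1%). Survival recorded as mean survival time in days.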

Liver microsome [17] = experiment: Metabolic stability of the compound in rat liver microsomes assessed as compound remaining at 0.1 uM after 30 mins by LC-MS/MS analysis; type: ADME; details: 0.5 h
[18] = Volume of distribution in rat at 5 mg/kg, iv; type: ADME, organism-based; details: in vivo
[19] = Half life in rat at 15 mg/kg, po; type: ADME, organism-based; details: in vivo
[20] = biological target: Voltage-gated inwardly rectifying potassium channel KCNH2 (Homo sapiens, UniProt Q12809); experiment: Inhibition of human ERG potassium channel by ionworks patch-clamp electrophysiology assay
[21] = Cmax in Plasmodium falciparum 3D7 infected in non-myelodepleted NOD-SCID IL2Rgammanull mouse engrafted with human erythrocytes at 1.5 mg/kg, po; type: ADME, organism-based; set-up: dose 1.5 mg/kg, route oral; details: in vivo
In short: (§3)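 Engrafted NSG (scid IL2Rgc null) mice infected with P. falciparum were given one oral dose per day for four days. Blood was sampled to measure parent and its sulfone metabolite.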

[22] = Cmax in Plasmodium falciparum 3D7 infected in non-myelodepleted NOD-SCID IL2Rgammanull mouse engrafted with human erythrocytes at 10 mg/kg, po; type: ADME, organism-based; set-up: dose 10 mg/kg, route oral; details: in vivo; in short: as §3
Plasmodium falciparum [23] = experiment: Antiplasmodial activity against multidrug resistant Plasmodium falciparum K1 infected in human erythrocytes after 48 hrs by [3H]-hypoxanthine incorporation assay; type: functional, organism-based
[24] = AUC (0 to 23 hrs) in Plasmodium falciparum 3D7 infected in non-myelodepleted NOD-SCID IL2Rgammanull mouse engrafted with human erythrocytes at 30 mg/kg, po; type: ADME, organism-based; set-up: dose 30 mg/kg, time < 23 hr, route oral; details: in vivo; in short: as §3
[25] = Volume of distribution in rat at 3 mg/kg, iv; type: ADME, organism-based; details: in vivo
[26] = Cmax in Plasmodium falciparum 3D7 infected in non-myelodepleted NOD-SCID IL2Rgammanull mouse engrafted with human erythrocytes at 30 mg/kg, po; type: ADME, organism-based; set-up: dose 30 mg/kg, route oral; details: in vivo; in short: as §3
[27] = Cmax in Plasmodium falciparum 3D7 infected in non-myelodepleted NOD-SCID IL2Rgammanull mouse engrafted with human erythrocytes at 0.1 mg/kg, po; type: ADME, organism-based; set-up: dose 0.1 mg/kg, route oral; details: in vivo; in short: as §3
[28] = AUC (0 to 23 hrs) in Plasmodium falciparum 3D7 infected in non-myelodepleted NOD-SCID IL2Rgammanull mouse engrafted with human erythrocytes at 1.5 mg/kg, po; type: ADME, organism-based; set-up: time < 23 hr, dose 1.5 mg/kg, route oral; details: in vivo; in short: as §3
Blood [29] = experiment: Drug level in rat blood treated with 5-(3-(Cyclopropylsulfonyl)phenyl)-3-(4-(methylsulfinyl)-phenyl)pyrazolo[1,5-a]pyridine at 20 mg/kg, po and 5 mg/kg, iv by LC-MS/MS analysis; type: ADME, organism-based; details: in vivo
In short: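 Metabolites identified by LC-ESI-MS/MS in blood samples from the rat PK study (oral and intravenous dosing).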

Blood [30] = experiment: as §2; type: ADME, organism-based; details: in vivo, 24 h, BLD = below limit of detection; in short: as §1
[31] = AUC (0 to 23 hrs) in Plasmodium falciparum 3D7 infected in non-myelodepleted NOD-SCID IL2Rgammanull mouse engrafted with human erythrocytes at 0.5 mg/kg, po; type: ADME, organism-based; set-up: time < 23 hr, dose 0.5 mg/kg, route oral; details: in vivo; in short: as §3
[32] = Half life in rat at 10 mg/kg, po; type: ADME, organism-based; details: in vivo
[33] = Tmax in Plasmodium falciparum 3D7 infected in non-myelodepleted NOD-SCID IL2Rgammanull mouse engrafted with human erythrocytes at 10 mg/kg, po; type: ADME, organism-based; details: in vivo
In short: (§4)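 Humanized NSG mice infected with P. falciparum received one oral dose per day for 4 consecutive days. Blood was sampled for exposure, with levels of both parent and its main active metabolite measured. Tmax was taken from the blood concentration–time profile after oral dosing.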

[34] = Tmax in Plasmodium falciparum 3D7 infected in non-myelodepleted NOD-SCID IL2Rgammanull mouse engrafted with human erythrocytes at 0.1 mg/kg, po; type: ADME, organism-based; details: in vivo; in short: as §3
[35] = Tmax in Plasmodium falciparum 3D7 infected in non-myelodepleted NOD-SCID IL2Rgammanull mouse engrafted with human erythrocytes at 30 mg/kg, po; type: ADME, organism-based; details: in vivo; in short: as §4
Liver microsome [36] = experiment: Drug level in rat liver microsomes treated with 5-(3-(Cyclopropylsulfonyl)phenyl)-3-(4-(methylsulfinyl)-phenyl)pyrazolo[1,5-a]pyridine at 10 uM after 1 hr by LC-MS/MS analysis; type: ADME
In short: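 Metabolites identified by LC-ESI-MS/MS after in vitro incubation with rat liver microsomes.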

[37] = Oral bioavailability in rat at 10 mg/kg; type: ADME, organism-based; details: in vivo
[38] = Half life in rat at 3 mg/kg, iv; type: ADME, organism-based; details: in vivo
[39] = AUC (0 to 8 hrs) in Plasmodium falciparum 3D7 infected in non-myelodepleted NOD-SCID IL2Rgammanull mouse engrafted with human erythrocytes at 0.1 mg/kg, po; type: ADME, organism-based; set-up: time < 8 hr, dose 0.1 mg/kg, route oral; details: in vivo; in short: as §3
[40] = Tmax in Plasmodium falciparum 3D7 infected in non-myelodepleted NOD-SCID IL2Rgammanull mouse engrafted with human erythrocytes at 1.5 mg/kg, po; type: ADME, organism-based; details: in vivo; in short: as §4
[41] = Plasma clearance in rat at 3 mg/kg, iv; type: ADME, organism-based
[42] = Cmax in Plasmodium falciparum 3D7 infected in non-myelodepleted NOD-SCID IL2Rgammanull mouse engrafted with human erythrocytes at 0.5 mg/kg, po; type: ADME, organism-based; set-up: dose 0.5 mg/kg, route oral; details: in vivo; in short: as §3
[43] = AUC (0 to 23 hrs) in Plasmodium falciparum 3D7 infected in non-myelodepleted NOD-SCID IL2Rgammanull mouse engrafted with human erythrocytes at 10 mg/kg, po; type: ADME, organism-based; set-up: dose 10 mg/kg, time < 23 hr, route oral; details: in vivo; in short: as §3
[44] = Tmax in Plasmodium falciparum 3D7 infected in non-myelodepleted NOD-SCID IL2Rgammanull mouse engrafted with human erythrocytes at 0.5 mg/kg, po; type: ADME, organism-based; details: in vivo; in short: as §4
[45] = Oral bioavailability in rat at 20 mg/kg; type: ADME, organism-based; details: in vivo
[46] = Half life in rat at 20 mg/kg, po; type: ADME, organism-based; details: in vivo

Voltage-gated inwardly rectifying potassium channel KCNH2, sequence (Q12809 whole entry): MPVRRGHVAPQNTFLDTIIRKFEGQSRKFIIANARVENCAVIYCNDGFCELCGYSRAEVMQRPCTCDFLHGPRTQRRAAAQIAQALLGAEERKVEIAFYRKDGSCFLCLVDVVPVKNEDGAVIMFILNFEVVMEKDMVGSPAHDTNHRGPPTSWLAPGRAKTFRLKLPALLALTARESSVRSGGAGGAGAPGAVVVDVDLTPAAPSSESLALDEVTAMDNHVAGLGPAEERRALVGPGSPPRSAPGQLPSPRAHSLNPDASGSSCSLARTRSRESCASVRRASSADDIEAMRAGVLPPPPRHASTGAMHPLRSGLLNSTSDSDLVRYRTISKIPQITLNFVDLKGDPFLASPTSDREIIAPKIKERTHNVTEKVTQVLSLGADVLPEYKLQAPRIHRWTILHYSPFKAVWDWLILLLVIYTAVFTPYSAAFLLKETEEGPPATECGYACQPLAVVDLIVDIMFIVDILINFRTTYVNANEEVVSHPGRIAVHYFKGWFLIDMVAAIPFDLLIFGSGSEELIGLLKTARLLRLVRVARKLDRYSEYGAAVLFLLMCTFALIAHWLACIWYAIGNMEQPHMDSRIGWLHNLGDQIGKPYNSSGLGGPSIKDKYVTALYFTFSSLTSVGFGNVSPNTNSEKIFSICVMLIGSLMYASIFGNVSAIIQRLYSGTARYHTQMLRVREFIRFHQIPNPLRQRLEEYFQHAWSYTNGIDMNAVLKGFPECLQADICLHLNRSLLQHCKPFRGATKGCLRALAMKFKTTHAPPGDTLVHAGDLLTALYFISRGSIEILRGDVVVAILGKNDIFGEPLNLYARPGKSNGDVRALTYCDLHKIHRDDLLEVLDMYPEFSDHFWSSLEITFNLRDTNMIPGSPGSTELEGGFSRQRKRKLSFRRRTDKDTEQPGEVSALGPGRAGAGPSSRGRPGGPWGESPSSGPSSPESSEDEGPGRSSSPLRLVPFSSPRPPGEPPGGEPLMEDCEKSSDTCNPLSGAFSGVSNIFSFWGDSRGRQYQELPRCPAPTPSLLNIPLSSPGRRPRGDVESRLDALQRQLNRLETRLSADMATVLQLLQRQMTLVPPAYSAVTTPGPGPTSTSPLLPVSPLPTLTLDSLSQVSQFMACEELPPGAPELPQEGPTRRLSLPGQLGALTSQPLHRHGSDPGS

## CS(=O)(=O)c1ccc(-c2cnn3ccc(-c4cccc(S(C)(=O)=O)c4)cc23)cc1
Liver microsome [1]
  Stability: Stable
Plasmodium berghei [2]
  Activity: 60%
Plasmodium berghei [3]
  IC50: 6.6 nM
[4]
  concentration at 4 h: 486 nM
[5]
  bioavailability: 1%
[6]
  concentration at 24 h: 290 nM
[7]
  half-life: 4.1 h
[8]
  selectivity ratio: > 1000
[9]
  Stability: Stable
Plasmodium falciparum [10]
  IC50: 8 nM
[11]
  selectivity ratio: > 1000
[12]
  concentration at 1 h: 7600 nM
[13]
  selectivity ratio: > 1000
[14]
  selectivity ratio: > 1000
[15]
  clearance: 13.9 mL/min/kg
Plasmodium berghei [16]
  MSD: 4 days
Liver microsome [17]
  Stability: Stable
[18]
  Vd: 4.8 L/kg
[19]
  half-life: 2.6 h
[20]
  IC50: > 33000 nM

## CS(=O)(=O)c1ccc(-c2cnn3ccc(-c4cccc(S(=O)(=O)C5CC5)c4)cc23)cc1
Liver microsome [1]
  Stability: Stable
[21]
  Cmax: 467 ng/mL
[22]
  Cmax: 2600 ng/mL
Plasmodium falciparum [23]
  IC50: 2.4 nM
Plasmodium berghei [2]
  Activity: 71%
[24]
  AUC(0-t) at 23 h: 78300 ng·h/mL
Plasmodium berghei [3]
  IC50: 20 nM
[25]
  Vd: 0.8 L/kg
[4]
  concentration at 4 h: 1060 nM
[26]
  Cmax: 7430 ng/mL
[27]
  Cmax: 25 ng/mL
[28]
  AUC(0-t) at 23 h: 3200 ng·h/mL
Blood [29]
  Drug metabolism: metabolite_detected
Blood [30]
  Drug uptake: BLD
[9]
  Stability: Stable
[31]
  AUC(0-t) at 23 h: 1010 ng·h/mL
[32]
  half-life: 5.7 h
Plasmodium falciparum [10]
  IC50: 2.7 nM
[33]
  Tmax: 4 h
[34]
  Tmax: 2 h
[35]
  Tmax: 8 h
Liver microsome [36]
  Drug metabolism: metabolite_detected
[37]
  bioavailability: 61%
[38]
  half-life: 2.7 h
[12]
  concentration at 1 h: 697 nM
[39]
  AUC(0-t) at 8 h: 139 ng·h/mL
[40]
  Tmax: 2 h
Plasmodium berghei [16]
  MSD: 7 days
Liver microsome [17]
  Stability: Stable
[41]
  clearance: 3.5 mL/min/kg
[42]
  Cmax: 106 ng/mL
[43]
  AUC(0-t) at 23 h: 24800 ng·h/mL
[44]
  Tmax: 2 h

## CS(=O)(=O)c1ccc(-c2cnn3ccc(-c4cccc(S(=O)(=O)C5CC5)c4)nc23)cc1
Liver microsome [1]
  Stability: Stable
Plasmodium falciparum [23]
  IC50: 0.37 nM
Plasmodium berghei [2]
  Activity: 86%
Plasmodium berghei [3]
  IC50: 0.61 nM
[45]
  bioavailability: 1%
[4]
  concentration at 4 h: 145 nM
[6]
  concentration at 24 h: < 10 nM
[7]
  half-life: 2.8 h
[9]
  Stability: Stable
[46]
  half-life: 7.8 h
Plasmodium falciparum [10]
  IC50: 0.42 nM
[12]
  concentration at 1 h: 169 nM
[15]
  clearance: 1.1 mL/min/kg
Plasmodium berghei [16]
  MSD: 7 days
Liver microsome [17]
  Stability: Stable
[18]
  Vd: 0.3 L/kg
